In the library only some 2.6% were active in any assay of this set; here they are far more common.
SIRT5 inh: inhibitors of human sirtuin-5 desuccinylase; Q9NXA8; Purified SirT5, succinyl-peptide AMC, trypsin-coupled fluorescence; inhibition, % at 15 µM; hit rate 1.1% among 330,000; AID 652115; in the data active = inhibition above about 15%
CASP6 VEID inh: caspase-6 (human) enzyme inhibition; P55212; hit rate 0.53% among 350,000; AID 686996; purified caspase-6, Z-VEID-R110 cleavage fluorescence; inhibition, % at 12.5 µM;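 active = mean inhibition across replicates at least about 35%, with every replicate also reaching that limit, limit read from the data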;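 also: 0% = median of neutral control wells and 100% = no fluorescence left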
FGF22 binding: FGF22 (human) thermal shift binding. Q9HCT0. recombinant FGF22 thermal shift, SYPRO orange fluorescence; percent of sucrose octasulfate shift, DMSO zero. activity (Tm shift, normalised), % at 9.99 µM. hit rate 1.5% among 340,000. AID 651658;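 active = mean Tm shift, scaled 0 neutral to 100 positive control, at about 1.3% or above, every replicate too, limit read from the data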
UCH37 inh: blocks the human deubiquitinase UCH37; purified proteasome/UCH37, Ub-AMC cleavage fluorescence; Q9Y5K5; hit rate 0.33% among 330,000; AID 588478; inhibition, % (concentration not given with the values);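 active = mean inhibition over replicate wells above about 20%, limit read from the data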;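 also: 0% = compound-free wells with enzyme and 100% = wells lacking proteasome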
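Assay system: Proteasome-bound UCH37. Buffer or medium: pH 7.4 Tris-HCl (50 mM) with ovalbumin, ATP-MgCl2, DTT. Incubation: 30 min preincubation with enzyme, 25 min cleavage at room temperature. Measured by: fluorescence, ex 355 nm, em 460 nm. Read-out basis: percent inhibition. Control set: wells without proteasome as full block, compound-free enzyme plus substrate as uninhibited.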
NSD2 HMT inh: NSD2 (human) methyltransferase inhibition; O96028; NSD2 peptide methylation, AlphaScreen, 120 min; inhibition, % at 12.5 µM; hit rate 0.54% among 310,000; AID 743445; in the data active = inhibition above about 50%
Target sequence (O96028 whole entry, looked up): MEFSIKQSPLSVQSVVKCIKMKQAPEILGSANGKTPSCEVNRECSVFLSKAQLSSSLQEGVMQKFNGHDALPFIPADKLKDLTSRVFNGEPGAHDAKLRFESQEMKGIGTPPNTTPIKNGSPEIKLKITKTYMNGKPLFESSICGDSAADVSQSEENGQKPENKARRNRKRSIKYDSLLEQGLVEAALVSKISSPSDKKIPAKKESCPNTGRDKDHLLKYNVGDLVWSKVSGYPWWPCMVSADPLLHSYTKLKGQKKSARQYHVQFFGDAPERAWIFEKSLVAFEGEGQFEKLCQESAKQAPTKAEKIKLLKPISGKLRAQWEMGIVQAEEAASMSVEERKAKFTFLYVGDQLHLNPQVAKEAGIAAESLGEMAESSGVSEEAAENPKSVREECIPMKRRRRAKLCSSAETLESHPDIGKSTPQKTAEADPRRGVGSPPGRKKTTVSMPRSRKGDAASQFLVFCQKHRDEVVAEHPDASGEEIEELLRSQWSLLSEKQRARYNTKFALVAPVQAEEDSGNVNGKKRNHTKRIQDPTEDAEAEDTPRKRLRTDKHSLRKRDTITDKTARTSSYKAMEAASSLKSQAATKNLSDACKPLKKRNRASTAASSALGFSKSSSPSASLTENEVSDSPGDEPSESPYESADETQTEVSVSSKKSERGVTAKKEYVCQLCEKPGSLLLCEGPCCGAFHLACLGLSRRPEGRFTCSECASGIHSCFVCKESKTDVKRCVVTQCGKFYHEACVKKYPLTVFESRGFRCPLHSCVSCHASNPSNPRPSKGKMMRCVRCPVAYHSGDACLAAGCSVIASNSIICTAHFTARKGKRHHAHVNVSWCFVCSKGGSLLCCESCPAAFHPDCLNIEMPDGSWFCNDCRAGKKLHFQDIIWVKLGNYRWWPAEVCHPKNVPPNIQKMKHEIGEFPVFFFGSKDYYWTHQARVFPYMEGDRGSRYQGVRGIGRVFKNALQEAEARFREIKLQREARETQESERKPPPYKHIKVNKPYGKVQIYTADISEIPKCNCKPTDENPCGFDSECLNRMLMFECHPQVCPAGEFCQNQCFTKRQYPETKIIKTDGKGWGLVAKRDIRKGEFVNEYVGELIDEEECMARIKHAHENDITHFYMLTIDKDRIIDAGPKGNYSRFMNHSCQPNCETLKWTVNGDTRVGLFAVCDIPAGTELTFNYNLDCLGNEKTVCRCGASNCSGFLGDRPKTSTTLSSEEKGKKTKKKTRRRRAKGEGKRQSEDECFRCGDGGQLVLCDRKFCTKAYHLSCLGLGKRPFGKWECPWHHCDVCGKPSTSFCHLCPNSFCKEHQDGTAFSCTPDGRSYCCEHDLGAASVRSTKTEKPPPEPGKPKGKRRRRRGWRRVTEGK
Active calls of the source: *; x = no result given.

SMILES	SIRT5 inh	CASP6 VEID inh	FGF22 binding	UCH37 inh	NSD2 HMT inh
CC1=NN(C(N)=S)C(=O)C1N=Nc1cccc(C(=O)O)c1 (stereo not given)	24*	-2	0	12	2
O=C(CSc1n[nH]c(-c2ccncc2)n1)Nc1ccc(Cl)cc1	1	3	0	3	-2
CCOC(=O)c1c(C)oc2c1c(C=NCCO)c(O)c1ccccc12	-2	8	0	11	101*
COc1ccccc1Nc1ccc(Nc2ccccc2OC)nn1	x	x	x	6	1
C[C@H]1CN([C@@H](C)CO)C(=O)c2cc(C#Cc3cccnc3)cnc2O[C@H]1CN(C)S(=O)(=O)c1ccccc1F	-1	-2	0	x	x
C[C@H](CO)N1C[C@H](C)[C@@H](CN(C)Cc2ccc(C(F)(F)F)cc2)Oc2ccc(N(C)C)cc2CC1=O	17*	-4	-1	x	x
CCOc1ccc(-c2nnc3ccc(SCC(=O)Nc4nc5ccccc5s4)nn23)cc1	1	-1	6.6*	-31	1
CCC(=O)N1[C@H](CO)[C@H]2c3ccccc3N(C(=O)Nc3cccc(Cl)c3)C[C@H]21	2	4	1	x	x
CC[n+]1c(/C=C/Nc2ccccc2)oc2ccc(OC)cc21	-4	5	x	0	-4
CCOC(=O)/C(=N/Nc1ccc(OC)cc1)Sc1nnc(CCc2ccccc2)n1-c1ccccc1	22*	3	0	x	-1
CC(=O)N(C)C[C@H]1Oc2ncc(-c3ccc(C(=O)N(C)C)cc3)cc2C(=O)N([C@H](C)CO)C[C@H]1C	-1	3	0	x	x
C[C@@H]1CN([C@H](C)CO)C(=O)c2cc(NS(=O)(=O)c3ccc(F)cc3)ccc2O[C@@H](C)CCCCO[C@@H]1CN(C)S(=O)(=O)c1ccc(Cl)cc1	26*	-1	0	x	x
CO[C@@H]1CN(C)C(=O)c2ccc(NC(=O)c3ccc(F)cc3)cc2OC[C@@H](C)N(C(=O)CC2CC2)C[C@H]1C	-1	x	0	x	x
Cc1ccccc1NC(=O)NC1(C(=O)NCCCN2CCOCC2)CCCCC1	x	x	x	35*	-3
COC(=O)c1c(NC(=O)/C=C/C(=O)O)sc(C)c1-c1ccc(C)cc1	4	6	0	8	-14
Nc1nonc1-n1nnc(C(=O)N/N=C/c2cccnc2)c1CSc1ccccc1	-3	1	0	x	3
CCC(=O)N1C[C@@H](O)COC[C@H]2O[C@H](CC(=O)NC)CC[C@@H]21	-1	1	0	x	x
O=C(C[C@H]1CC[C@@H](NS(=O)(=O)c2ccccc2)[C@@H](CO)O1)N1CCN(c2ccccc2)CC1	-3	1	x	x	x
COc1ccccc1-c1ccc2c(c1)O[C@H](CN(C)S(=O)(=O)c1ccccc1)[C@@H](C)CN([C@@H](C)CO)S2(=O)=O	20*	-3	0	x	x
O=C(NCCN1CCOCC1)/C(=C\c1ccccc1Cl)NC(=O)c1ccccc1	-1	-1	0	4	19
CC(C)CC(=O)Nc1cccc(C(C)O)c1 (stereo not given)	-3	7	43*	1	0
Cc1ccc(C=NNC(=O)NN(C)c2ncc(C(F)(F)F)cc2Cl)cc1	x	x	x	1	x
CC(C)NC(=O)N1[C@@H]2CN(C(=O)c3ccncc3)c3ccccc3[C@@H]2[C@@H]1CO	0	0	0	x	x
COc1ccc(-c2nc(SCC(=O)Nc3cccc(S(N)(=O)=O)c3)n[nH]2)cc1	1	2	1.8*	2	-6
CC(CC(=O)Nc1ccc2c(c1)c(=O)n(C)n2-c1ccc2ccccc2c1)C(F)(F)F (stereo not given)	21*	-1	0	x	-2
SMILES	SIRT5 inh	CASP6 VEID inh	FGF22 binding	UCH37 inh	NSD2 HMT inh
O=C(/C=C/c1ccc(S(=O)(=O)N2CCOCC2)cc1)Nc1cc(F)ccc1F	2	1	0	1	0
C[C@@H]1CN([C@@H](C)CO)C(=O)c2cc(NS(=O)(=O)c3ccc(Cl)cc3)ccc2O[C@@H]1CN(C)Cc1ccc2c(c1)OCO2	1	3	0	x	x
O=S(=O)(c1ccc(F)cc1)c1snnc1-c1ccccc1	0	43*	0	1	4
OC(c1ccccc1)c1ccncc1 (stereo not given)	-4	1	0	4	x
CN(C)c1ccc(CN(C(=O)/C=C/c2ccco2)C2CCS(=O)(=O)C2)cc1 (stereo not given)	-5	-2	0	6	4
CC(=O)N1[C@H](CO)[C@H](c2ccccc2)[C@@H]1CN(C)S(=O)(=O)c1ccccc1	-3	-6	0	x	x
Nc1c(N2CCOCC2)cc(Cl)c2nonc12	x	x	x	8	17
C=CCN=c1scc(-c2ccccc2)n1N=Cc1ccccn1	x	x	x	0	x
Cc1nc(SCC(=O)c2cc3ccccc3oc2=O)c(C#N)c(-c2cccs2)c1C(=O)Nc1ccccc1	-5	-1	43*	-45	-2
COC(=O)c1c(-c2ccc(OC)cc2)oc2ccc(-c3cc(OC)c(OC)c(OC)c3)cc12	23*	2	0	x	x
CC(c1ccon1)N(C)Cc1cn[nH]c1-c1ccc(-c2ccccc2)cc1 (stereo not given)	-3	1	0	3	0
CCN(c1ccccc1)S(=O)(=O)c1ccc(OC)c(NC(=O)Cc2ccc(F)cc2)c1	61*	-2	0	-1	25
Cc1noc(C)c1NC(=O)N(C)C[C@@H]1Oc2c(NC(=O)Nc3ccc(F)cc3)cccc2C(=O)N([C@H](C)CO)C[C@H]1C	-9	-1	0	x	x
CCN(c1ccccc1)S(=O)(=O)c1ccc(Cl)c(NC(=O)CN2C(=O)NC3(CCCC3)C2=O)c1	16*	0	1	5	1
C[C@@H]1CN([C@@H](C)CO)C(=O)c2cc(NS(=O)(=O)c3cccs3)ccc2O[C@@H](C)CCCCO[C@@H]1CN(C)Cc1ccc(C(F)(F)F)cc1	19*	-2	0	x	x
COc1ccc(NC(=O)NC2CCCCCCC2)c(OC)c1	x	x	x	3	0
C=CCNc1nc(Nc2cc(Cl)ccc2OC)nc(OC)n1	1	39*	0	1	-1
COc1ccc(-n2c(O)c(/C=C3\C=Nc4ccccc43)c(=O)[nH]c2=O)cc1	39*	1	0	4	46
COc1ccc(N2CCN(C(=O)NCc3ccc(C)cc3)CC2)cc1	-3	-2	0	4	-6
O=C(N[C@H]1C=C[C@H](CC(=O)N2CCOCC2)O[C@H]1CO)c1ccccn1	29*	2	-1	x	x
CN(C)C(=O)c1ccc(NC(=O)c2ccc(-c3ccc(Cl)cc3)o2)cc1	14	1	1.8*	x	-2
Nc1[nH]c(C(=O)c2ccc(Br)cc2)c(-c2ccccc2Br)c1C(=O)NCCc1c[nH]c2ccccc12	x	-1	44*	x	x
CCCNC(=O)Nc1ccc2c(c1)OC[C@H](C)N(C(=O)c1ccccc1F)C[C@@H](C)[C@H](OC)CN(C)C2=O	2	0	0	x	x
O=C(Cn1cccc1C(=O)c1ccccc1)NCc1ccc2c(c1)OCO2	x	x	x	1	-3

Screening data as filed in PubChem BioAssay.
